Source: PubChem BioAssay (several laboratories)
Thrombin inh: blocks human thrombin protease activity; P00734; alpha-thrombin, Boc-VPR-AMC fluorogenic substrate cleavage; inhibition, % at 5 µM; 220,000 compounds, 0.26% hits; AID 1046;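 active = inhibition at or above 40%; inactive = inhibition below 40%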;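 note: 0% = enzyme with no compound and 100% = wells without enzyme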
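Material: human alpha-thrombin enzyme / Medium: pH 7.5 Tris (50 mM) with NaCl 150 mM, Tween 20 0.05% / Compound: single-point dosing at 5 µM, 0.2% DMSO / Incubation: enzyme reaction carried out at room temperature / Detection: AMC fluorescence, 355/460 nm / Read-out basis: percent inhibition scaled between no-compound controls and no-enzyme blanks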
EP2 antag: EP2 receptor (human) inhibition. C6 glioma cells expressing human EP2, cAMP TR-FRET; cells stimulated with saturating PGE2. P43116. 260,000 compounds, 0.52% hits. inhibition, % at 25 µM;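 active = percent inhibition above 40 after rounding to a whole number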;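 note: rat C6 glioma host cells with rolipram phosphodiesterase inhibitor present; the protocol text gives 20 µM as final concentration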
KLK5 inh: kallikrein 5 (human) inhibition; Q9Y337; 210,000 compounds, 0.59% hits; recombinant hK5, fluorogenic AMC substrate cleavage; AID 873; inhibition, % at 5 µM;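 active = inhibition of 40% or more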;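 note: 0% = enzyme controls without compound and 100% = no-enzyme blanks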
FXIa inh 1536: inhibitors of human coagulation factor XIa; 220,000 compounds, 0.14% hits; P03951; inhibition, % at 5 µM; purified FXIa, Boc-Glu-Ala-Arg-AMC fluorogenic substrate;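 active = inhibition of at least 40%; inactive = inhibition below 40%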;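 note: fluorescence of freed AMC excited at 355 nm; 0% = enzyme without compound and 100% = no enzyme blank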
Target sequence (P03951 19-387 limits assumed): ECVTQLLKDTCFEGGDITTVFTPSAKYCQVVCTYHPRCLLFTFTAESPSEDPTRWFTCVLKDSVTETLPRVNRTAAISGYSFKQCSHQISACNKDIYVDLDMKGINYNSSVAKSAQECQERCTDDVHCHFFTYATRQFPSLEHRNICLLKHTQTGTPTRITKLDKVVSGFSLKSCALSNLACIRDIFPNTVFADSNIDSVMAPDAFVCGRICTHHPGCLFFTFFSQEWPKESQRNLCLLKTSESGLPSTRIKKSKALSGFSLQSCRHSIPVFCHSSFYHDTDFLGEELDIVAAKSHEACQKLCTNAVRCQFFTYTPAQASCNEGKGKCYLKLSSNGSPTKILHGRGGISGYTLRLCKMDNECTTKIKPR
Target sequence (P03951 388-625 limits assumed): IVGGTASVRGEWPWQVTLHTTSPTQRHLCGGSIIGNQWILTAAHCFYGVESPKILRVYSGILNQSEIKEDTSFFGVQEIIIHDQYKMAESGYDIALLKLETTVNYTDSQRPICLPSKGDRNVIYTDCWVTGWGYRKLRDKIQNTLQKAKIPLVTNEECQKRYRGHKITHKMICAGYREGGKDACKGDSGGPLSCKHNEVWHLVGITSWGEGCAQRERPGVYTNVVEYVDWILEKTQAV
FXIIa inh: inhibitors of human coagulation factor XIIa; purified FXIIa, Boc-QGR-AMC fluorogenic substrate, 2 h; inhibition, % at 5 µM; AID 800; P00748; 220,000 compounds, 0.3% hits; in the data active = inhibition above about 40%;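 note: 0% = enzyme with no compound and 100% = blank without enzyme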
EP2 mod: modulates human prostaglandin E2 receptor EP2 signaling. 260,000 compounds, 0.83% hits. EP2-expressing cells, cAMP HTRF FRET, PGE2 co-stimulation. induction, % at 25 µM. P43116. AID 940;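 active = compounds whose cAMP rise, as percent of the full-agonist control response, exceeds 60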;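 note: rat C6 glioma line stably carrying human EP2 under a CMV promoter; the protocol text gives 20 µM as final concentration; 100% = response of wells given 1 µM PGE2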
EP2 confirm: human EP2 receptor cAMP induction, negative in counter-screens; shares compounds with EP2 mod; C6 glioma EP2 cells, cAMP HTRF induction; plus low (about EC15) PGE2 agonist; calls only at 20 µM (by protocol); 1,300 compounds, 47% hits; AID 1080;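 active = cAMP induction above 50% in the main assay while under 30% in all four parallel counter assays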;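 note: rat C6 glioma cells stably expressing human EP2 receptor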
Numbers without * were called inactive; i = inactive; . = no result shown; + = active, no number; ! = not active in a repeat. An excerpt weighted towards active compounds, which were near 2.1% of everything screened.

SMILES	Thrombin inh	EP2 antag	KLK5 inh	FXIa inh 1536	FXIIa inh	EP2 mod	EP2 confirm
CC1CN(c2cc(-c3ccccc3)c3ccccc3n2)CC(C)O1 (stereo not given)	-2.8	10.2	-20.6	-13.4	-15.4	54.3	.
C=CCn1c(SCC(N)=O)nc(C)cc1=O	1.9	12.1	-8.3	3.6	18.2	68.2*	i
CCOc1ccc(OCC)c(NC(=O)CN2CCN(c3cc(C)ccc3C)CC2)c1	1.9	11.1	-20.6	6.0	0.0	77.9*	+
CC1CCC(C(C)C)C(OC(=O)COC(=O)c2ccc(=O)[nH]c2)C1 (stereo not given)	-0.9	14.6	-3.6	-0.7	14.2	66.5*	i
COC(=O)c1c(C)nc2ccccc2c1-c1ccccc1	4.0	5.9	-5.8	8.3	20.8	88.9*	i
Cc1cc2cc(CN(CCO)C(=O)c3ccccc3)c(=O)[nH]c2cc1C	.	11.2	.	.	.	3.8	.
CCOC(=O)c1[nH]c2ccc(OC)cc2c1NS(=O)(=O)c1ccc(Cl)s1	-0.7	4.3	7.6	28.7	16.5	95.6*	+
CC1=CC2C(C(C)C)CCC(C)(O)C2CC1 (stereo not given)	.	6.0	.	.	.	65.4*	+
Cc1nc(NCc2cccnc2)c2nnn(Cc3ccccc3)c2n1	.	6.7	.	.	.	-25.4	.
CCOC(=O)C1=C(C)N(C)C(C)=C(C(=O)OCC)C1c1ccsc1	0.3	8.8	-4.5	-2.6	7.2	72.0*	+
COc1nc(-c2ccccc2)nnc1-c1ccccc1	-4.5	5.3	8.8	-3.0	1.1	74.6*	i
Cc1cc(SCC(=O)c2ccccc2)nc2ccccc12	.	12.2	.	.	.	56.9	i
CC1=C(/C=C/C(C)=C/C=C/C(C)=C/C(=O)O)C(C)(C)CCC1	-3.5	14.3	-13.2	1.2	8.1	62.5*!	+
OCCNc1nc(Nc2ccccc2O)nc2ccccc12	.	9.1	.	.	.	-96.8	.
Cn1cc(C(=O)NCc2cccnc2)c(=O)c2cc(S(=O)(=O)N3CCCCCC3)ccc21	12.3	5.7	2.0	0.2	11.4	8.7	.
NS(=O)(=O)c1ccc(NCc2cnc3ccccc3n2)cc1	.	9.9	.	.	.	71.1*	i
COc1cc(OC)c(C(=O)N2CCN(c3ccccc3OC)CC2)cc1OC	.	11.3	.	.	.	-5.1	.
COCc1nnc(NC(=O)CCCOc2ccccc2C)s1	.	8.4	.	.	.	-68.8	.
COc1cc(O)c2c(=O)cc(C)oc2c1CC=C(C)C	.	8.7	.	.	.	91.8*	+
O=C(O)CCSc1ccc2ccccc2n1	4.9	9.6	5.4	6.9	16.6	79.6*	i
Cc1ccc(-c2cc(C(F)F)n3ncc(C(=O)N4CCN(c5ccccn5)CC4)c3n2)cc1	-5.0	11.0	13.8	-11.1	-3.9	-21.1	.
Cc1ccc(N2C(=O)c3cccc4cccc(c34)C2=O)cc1	-8.3	10.8	0.0	-2.9	7.3	28.7	.
Cc1ccc(C(=O)c2ccc(C)cc2)cc1	-3.3	8.1	-3.1	-1.8	5.6	38.2	.
C=C(C)COc1ccc2c(c1)CC[C@@H]1[C@H]3C/C(=N/O)C(=O)[C@]3(C)CC[C@@H]21	.	30.1	.	.	.	63.1*	i
CC1CN(c2nc3ccccc3cc2-c2ccccc2)CC(C)O1 (stereo not given)	-1.6	4.7	-5.1	-5.8	1.1	67.3*	+
Cc1ccccc1OCc1nc2ccccc2c(=O)n1/N=C/c1ccco1	-0.7	16.9	-7.5	-8.9	1.3	66.8*	i
O=C(c1ccccc1)N1N=C(c2ccccc2)CC1c1ccccc1O (stereo not given)	-4.5	6.5	-9.0	-6.1	-1.4	84.8*	+
